Data published in publication PMC3038628 (Journal of molecular biology, 2010).

Tests used:
[1] = molecular target: α-tocopherol transfer protein (α-TTP); conditions: cited from earlier work
[2] = FRET assay of NBD-Toc transfer from α-TTP variants to LUVs; format: biochemical; conditions: for Rate of NBD-Toc transfer to LUV, Rate: PC vesicles, 0.225 μM NBD-Toc, 2 μM α-TTP, 100 μM vesicles, room temperature; for Rate of NBD-Toc transfer to LUV, Rate^mut/Rate^wt: relative to wild type
How it was run: (§1)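 Each protein (4 μM) was preloaded with 0.45 μM NBD-Toc for 15 min in SET buffer (pH 7.4). It was then stopped-flow mixed at room temperature with 200 μM acceptor vesicles of 97% liver PC and 3% TRITC-PE (finals 0.225 μM, 2 μM, 100 μM). Vesicles were sonicated SUVs (~60 nm) or extruded LUVs (150 nm). NBD quench was normalised to initial fluorescence and fitted single-exponentially.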

[3] = Filtration; format: binding; conditions: compared with wild type
How it was run: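 Recombinant α-TTP (31.5 μg) was incubated with increasing concentrations of sonicated SUVs or extruded 150 nm LUVs in SET buffer for 30 min at room temperature. Mixtures were spun through 100 kDa-cutoff filters at 10,000g for 20 min to separate vesicle-bound from free protein. Protein was resolved on gels, stained with colloidal Coomassie and quantified by band densitometry.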

[4] = Dual polarization interferometry of protein adsorption to immobilized bilayer; format: binding; conditions: for Ads^mut/Ads^wt (0.50 μM injection): 0.50 μM protein injection; for Ads^mut/Ads^wt (1.0 μM injection): 1.0 μM protein injection; for Adsorption/binding to immobilized bilayers by DPI, % of wild type: injection concentration not stated; for Fold change in affinity: relative to wild type
How it was run: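 Recombinant α-TTP (E. coli BL21(DE3), glutathione affinity, thrombin-cleaved) was dialysed 1 h at 4 °C into pH 7.4 phosphate/137 mM NaCl buffer. It was injected at 25 μl/min for 8 min over a 90:10 DOPC:DOPS bilayer on a silicon oxynitride chip at 20 °C. Adsorbed mass was measured at 0.5 and 1.0 μM in quadruplicate, two channels each. Kd came from fitting Bmax against concentration.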

[5] = FRET assay of NBD-Toc transfer from α-TTP variants to SUVs; format: biochemical; conditions: for Rate of NBD-Toc transfer to SUV, Rate: PC vesicles, 0.225 μM NBD-Toc, 2 μM α-TTP, 100 μM vesicles, room temperature; for Reduction of rate of transfer to SUVs: reduction relative to wild type; for Rate of NBD-Toc transfer to SUV, Rate^mut/Rate^wt: relative to wild type
How it was run: as §1

[6] = system: HepG2 cells; assay: α-TTP-induced secretion of NBD-tocopherol from cultured hepatocytes; format: cell-based, Human; conditions: transiently transfected HepG2; NBD-Toc fluorescence
How it was run: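 HepG2/C3A cells on collagen-coated coverslips (DMEM, 10% FBS) were transiently transfected with α-TTP variants in pcDNA3.1, with mock controls. At 30 h they received 5 μM lipoprotein-complexed NBD-tocopherol for 16–18 h at 37 °C, then 4 h in normal medium for secretion. Cells were fixed, permeabilised and DAPI-stained. NBD fluorescence was imaged at 40× over >14 fields per slide, normalised to cell number; expression was checked by Western blot.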

Molecule	Kd [1]	Rate of NBD-Toc transfer to LUV, Rate [2]	Rate of NBD-Toc transfer to LUV, Rate^mut/Rate^wt [2]	Vesicle binding to SUVs (in words) [3]	Ads^mut/Ads^wt (0.50 μM injection) [4]	Ads^mut/Ads^wt (1.0 μM injection) [4]	Adsorption/binding to immobilized bilayers by DPI, % of wild type [4]	Fold change in affinity [4]	Rate of NBD-Toc transfer to SUV, Rate [5]	Reduction of rate of transfer to SUVs [5]	Rate of NBD-Toc transfer to SUV, Rate^mut/Rate^wt [5]	Inhibition of tocopherol secretion as compared to the wild-type TTP [6]	Binding to immobilized bilayers, % of WT ([4]; printed "for LUVs")	Binding to immobilized bilayers, % of WT ([4]; printed "for SUVs")
Cc1c(C)c2c(c(C)c1O)CC[C@@](C)(CCC[C@H](C)CCC[C@H](C)CCCC(C)C)O2 [α-tocopherol]	~25 nM	–	–	–	–	–	–	–	–	–	–	–	–	–
F165D: α-TTP mutant, Phe165 to Asp (helix A8) (protein, UniProt P49638 1-278, looked up, variant F165D) Alpha-tocopherol transfer …: MAEARSQPSAGPQLNALPDHSPLLQPGLAALRRRAREAGVPLAPLPLTDSFLLRFLRARDFDLDLAWRLLKNYYKWRAECPEISADLHPRSIIGLLKAGYHGVLRSRDPTGSKVLIYRIAHWDPKVFTAYDVFRVSLITSELIVQEVETQRNGIKAIFDLEGWQDSHAFQITPSVAKKIAAVLTDSFPLKVRGIHLINEPVIFHAVFSMIKPFLTEKIKERIHMHGNNYKQSLLQHFPDILPLEYGGEEFSMEDICQEWTNFIMKSEDYLSSISESIQ	–	0.009 ± 0.005 s⁻¹	56%	diminished vesicle binding	0.11	0.19	11%	12.2	0.013 ± 0.001 s⁻¹	90%	10%	–	–	–
F165A: α-TTP mutant, Phe165 to Ala (protein, UniProt P49638 1-278, looked up, variant F165A) Alpha-tocopherol transfer …: MAEARSQPSAGPQLNALPDHSPLLQPGLAALRRRAREAGVPLAPLPLTDSFLLRFLRARDFDLDLAWRLLKNYYKWRAECPEISADLHPRSIIGLLKAGYHGVLRSRDPTGSKVLIYRIAHWDPKVFTAYDVFRVSLITSELIVQEVETQRNGIKAIFDLEGWQASHAFQITPSVAKKIAAVLTDSFPLKVRGIHLINEPVIFHAVFSMIKPFLTEKIKERIHMHGNNYKQSLLQHFPDILPLEYGGEEFSMEDICQEWTNFIMKSEDYLSSISESIQ	–	0.005 ± 0.002 s⁻¹	34%	diminished vesicle binding	0.37	0.45	–	5.1	0.037 ± 0.002 s⁻¹	71%	29%	–	–	–
F169D: α-TTP mutant, Phe169 to Asp (helix A8) (protein, UniProt P49638 1-278, looked up, variant F169D) Alpha-tocopherol transfer …: MAEARSQPSAGPQLNALPDHSPLLQPGLAALRRRAREAGVPLAPLPLTDSFLLRFLRARDFDLDLAWRLLKNYYKWRAECPEISADLHPRSIIGLLKAGYHGVLRSRDPTGSKVLIYRIAHWDPKVFTAYDVFRVSLITSELIVQEVETQRNGIKAIFDLEGWQFSHADQITPSVAKKIAAVLTDSFPLKVRGIHLINEPVIFHAVFSMIKPFLTEKIKERIHMHGNNYKQSLLQHFPDILPLEYGGEEFSMEDICQEWTNFIMKSEDYLSSISESIQ	–	–	0%	–	0.18	0.23	–	14.3	0.015 ± 0.002 s⁻¹	88%	12%	5 fold	–	–
F169A: α-TTP mutant, Phe169 to Ala (protein, UniProt P49638 1-278, looked up, variant F169A) Alpha-tocopherol transfer …: MAEARSQPSAGPQLNALPDHSPLLQPGLAALRRRAREAGVPLAPLPLTDSFLLRFLRARDFDLDLAWRLLKNYYKWRAECPEISADLHPRSIIGLLKAGYHGVLRSRDPTGSKVLIYRIAHWDPKVFTAYDVFRVSLITSELIVQEVETQRNGIKAIFDLEGWQFSHAAQITPSVAKKIAAVLTDSFPLKVRGIHLINEPVIFHAVFSMIKPFLTEKIKERIHMHGNNYKQSLLQHFPDILPLEYGGEEFSMEDICQEWTNFIMKSEDYLSSISESIQ	–	0.008 ± 0.002 s⁻¹	48%	diminished vesicle binding	0.33	0.51	–	–	0.067 ± 0.006 s⁻¹	47%	53%	2 fold	–	–
K217A: α-TTP mutant, surface Lys217 (helix A11) to Ala (protein, UniProt P49638 1-278, looked up, variant K217A) Alpha-tocopherol transfer …: MAEARSQPSAGPQLNALPDHSPLLQPGLAALRRRAREAGVPLAPLPLTDSFLLRFLRARDFDLDLAWRLLKNYYKWRAECPEISADLHPRSIIGLLKAGYHGVLRSRDPTGSKVLIYRIAHWDPKVFTAYDVFRVSLITSELIVQEVETQRNGIKAIFDLEGWQFSHAFQITPSVAKKIAAVLTDSFPLKVRGIHLINEPVIFHAVFSMIKPFLTEAIKERIHMHGNNYKQSLLQHFPDILPLEYGGEEFSMEDICQEWTNFIMKSEDYLSSISESIQ	–	0.010 ± 0.004 s⁻¹	62%	essentially indistinguishable	1.71	1.80	171%	–	0.130 ± 0.011 s⁻¹	–	102%	–	180%	171%
V206A: α-TTP mutant, Val206 to Ala (protein, UniProt P49638 1-278, looked up, variant V206A) Alpha-tocopherol transfer …: MAEARSQPSAGPQLNALPDHSPLLQPGLAALRRRAREAGVPLAPLPLTDSFLLRFLRARDFDLDLAWRLLKNYYKWRAECPEISADLHPRSIIGLLKAGYHGVLRSRDPTGSKVLIYRIAHWDPKVFTAYDVFRVSLITSELIVQEVETQRNGIKAIFDLEGWQFSHAFQITPSVAKKIAAVLTDSFPLKVRGIHLINEPVIFHAAFSMIKPFLTEKIKERIHMHGNNYKQSLLQHFPDILPLEYGGEEFSMEDICQEWTNFIMKSEDYLSSISESIQ	–	0.016 ± 0.002 s⁻¹	100%	–	0.93	1.14	–	–	0.154 ± 0.012 s⁻¹	–	121%	–	–	–
